# Measurements published in ChEMBL document CHEMBL3102806, “1,2,4-Triazole/oxime hybrids as new strategy for nitric oxide donors: Synthesis, anti-inflammatory, ulceroginicity and antiproliferative activities” (Eur J Med Chem, 2014).
# Columns and labels:
# Format in all cases: functional
# HCT-116 = experiment: Growth inhibition of human HCT116 cells after 48 hrs by sulforhodamine B assay; details: HCT-116, 48 h
# How it was run: (§1)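 NCI full ~60 cell line panel. Five 10-fold concentrations from 10^-4 to 10^-8 M, 48 h continuous exposure, SRB protein read-out. Time-zero, control and treated absorbances give percentage growth. GI50 is the concentration where [(Ti−Tz)/(C−Tz)]×100 = 50; TGI is where Ti = Tz; LC50 is where [(Ti−Tz)/Tz]×100 = −50.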
# A498 = experiment: Growth inhibition of human A498 cells after 48 hrs by sulforhodamine B assay; details: A498, 48 h; how it was run: as §1
# ACHN = experiment: Growth inhibition of human ACHN cells after 48 hrs by sulforhodamine B assay; how it was run: as §1
# M14 = experiment: Growth inhibition of human M14 cells after 48 hrs by sulforhodamine B assay; details: M14, 48 h
# How it was run: (§2)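 NCI 60-cell-line panel (nine tumour subpanels), five-dose format: 10-fold dilutions from 10^-4 to 10^-8 M, 48 h continuous exposure, SRB protein stain. Percent growth at each level is derived from time-zero, untreated control and treated absorbances. GI50 is the concentration where [(Ti−Tz)/(C−Tz)]×100 = 50. Values outside the tested range are reported as above or below the limit.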
# [1] = Growth inhibition of human OVCAR4 cells after 48 hrs by sulforhodamine B assay; details: OVCAR-4, 48 h; how it was run: as §2
# [2] = Growth inhibition of human SF539 cells after 48 hrs by sulforhodamine B assay; details: SF-539, 48 h; how it was run: as §2
# Malme-3M = experiment: Growth inhibition of human MALME-3M cells after 48 hrs by sulforhodamine B assay; how it was run: as §2
# NCI-H322M = experiment: Growth inhibition of human NCI-H322M cells after 48 hrs by sulforhodamine B assay; how it was run: as §2
# K562 = experiment: Growth inhibition of human K562 cells after 48 hrs by sulforhodamine B assay; details: K562, 48 h; how it was run: as §1
# NCI-H226 = experiment: Growth inhibition of human NCI-H226 cells after 48 hrs by sulforhodamine B assay; details: NCI-H226, 48 h; how it was run: as §2
# [3] = Growth inhibition of human UO31 cells after 48 hrs by sulforhodamine B assay; details: UO-31, 48 h
# How it was run: (§3)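 NCI 60-cell-line panel, five-dose run at 10-fold dilutions from 10^-4 to 10^-8 M, 48 h continuous exposure. Viability by SRB protein stain. Percent growth is taken from time-zero, untreated-control and treated absorbances. GI50 is the concentration giving a 50% lower net protein increase than in control cells. TGI is taken at Ti = Tz, LC50 at a 50% loss of initial protein.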
# MOLT-4 = experiment: Growth inhibition of human MOLT4 cells after 48 hrs by sulforhodamine B assay; details: MOLT-4, 48 h; how it was run: as §2
# TK-10 = experiment: Growth inhibition of human TK10 cells after 48 hrs by sulforhodamine B assay; details: TK-10, 48 h; how it was run: as §3
# IGROV-1 = experiment: Growth inhibition of human IGROV1 cells after 48 hrs by sulforhodamine B assay; details: IGROV-1, 48 h; how it was run: as §1
# A549 = experiment: Growth inhibition of human A549/ATCC cells after 48 hrs by sulforhodamine B assay; details: A549, 48 h; how it was run: as §1
# UACC-62 = experiment: Growth inhibition of human UACC62 cells after 48 hrs by sulforhodamine B assay; details: UACC-62, 48 h; how it was run: as §3
# KM12 = experiment: Growth inhibition of human KM12 cells after 48 hrs by sulforhodamine B assay; details: KM12, 48 h; how it was run: as §2
# NCI-H522 = experiment: Growth inhibition of human NCI-H522 cells after 48 hrs by sulforhodamine B assay; details: NCI-H522, 48 h; how it was run: as §2
# SN12C = experiment: Growth inhibition of human SN12C cells after 48 hrs by sulforhodamine B assay; how it was run: as §3
# COLO 205 = experiment: Growth inhibition of human COLO205 cells after 48 hrs by sulforhodamine B assay; details: COLO 205, 48 h; how it was run: as §1
# SF-268 = experiment: Growth inhibition of human SF268 cells after 48 hrs by sulforhodamine B assay; details: SF-268, 48 h; how it was run: as §2
# [4] = Growth inhibition of human NCI-ADR-RES cells after 48 hrs by sulforhodamine B assay; how it was run: as §2
# OVCAR-3 = experiment: Growth inhibition of human OVCAR3 cells after 48 hrs by sulforhodamine B assay; details: OVCAR-3, 48 h; how it was run: as §2
# RPMI-8226 = experiment: Growth inhibition of human RPMI8226 cells after 48 hrs by sulforhodamine B assay; details: RPMI-8226, 48 h; how it was run: as §2
# MCF7 = experiment: Growth inhibition of human MCF7 cells after 48 hrs by sulforhodamine B assay; details: MCF7, 48 h; how it was run: as §2
# [5] = Growth inhibition of human Hs 578T cells after 48 hrs by sulforhodamine B assay; how it was run: as §1
# MDA-MB-231 = experiment: Growth inhibition of human MDA-MB-231 cells after 48 hrs by sulforhodamine B assay; details: MDA-MB-231, 48 h; how it was run: as §2
# SW-620 = experiment: Growth inhibition of human SW620 cells after 48 hrs by sulforhodamine B assay; details: SW-620, 48 h; how it was run: as §3
# [6] = read-out: LC50 (the source's name)
structure (smiles),measurement,setting,value
COc1ccc(-c2nnc(SCC(=O)Nc3ccc(/C(C)=N/O)cc3)n2-c2ccccc2)cc1OC,GI50,HCT-116,11.3 µM
same,TGI,HCT-116,> 100 µM
same,CC50,HCT-116; [6],> 100 µM
same,GI50,A498,2.72 µM
same,TGI,A498,46.1 µM
same,CC50,A498; [6],> 100 µM
same,GI50,ACHN,8.08 µM
same,TGI,ACHN,> 100 µM
same,CC50,ACHN; [6],> 100 µM
same,GI50,M14,97.4 µM
same,TGI,M14,> 100 µM
same,CC50,M14; [6],> 100 µM
same,GI50,[1],> 100 µM
same,TGI,[1],> 100 µM
same,CC50,[1]; [6],> 100 µM
same,GI50,[2],4.77 µM
same,TGI,[2],38.8 µM
same,CC50,[2]; [6],> 100 µM
same,GI50,Malme-3M,17.2 µM
same,TGI,Malme-3M,> 100 µM
same,CC50,Malme-3M; [6],> 100 µM
same,GI50,NCI-H322M,4.41 µM
same,TGI,NCI-H322M,> 100 µM
same,CC50,NCI-H322M; [6],> 100 µM
same,GI50,K562,> 100 µM
same,TGI,K562,> 100 µM
same,CC50,K562; [6],> 100 µM
same,GI50,NCI-H226,7.28 µM
same,TGI,NCI-H226,> 100 µM
same,CC50,NCI-H226; [6],> 100 µM
same,GI50,[3],> 100 µM
same,TGI,[3],> 100 µM
same,CC50,[3]; [6],> 100 µM
same,GI50,MOLT-4,> 100 µM
same,TGI,MOLT-4,> 100 µM
same,CC50,MOLT-4; [6],> 100 µM
same,GI50,TK-10,11.3 µM
same,TGI,TK-10,52.7 µM
same,CC50,TK-10; [6],> 100 µM
same,GI50,IGROV-1,3.74 µM
same,TGI,IGROV-1,29.4 µM
same,CC50,IGROV-1; [6],> 100 µM
same,GI50,A549,9.73 µM
same,TGI,A549,> 100 µM
same,CC50,A549; [6],> 100 µM
same,GI50,UACC-62,> 100 µM
same,TGI,UACC-62,> 100 µM
same,CC50,UACC-62; [6],> 100 µM
same,GI50,KM12,> 100 µM
same,TGI,KM12,> 100 µM
same,CC50,KM12; [6],> 100 µM
same,GI50,NCI-H522,21.4 µM
same,TGI,NCI-H522,> 100 µM
same,CC50,NCI-H522; [6],> 100 µM
same,GI50,SN12C,26.2 µM
same,TGI,SN12C,> 100 µM
same,CC50,SN12C; [6],> 100 µM
same,GI50,COLO 205,> 100 µM
same,TGI,COLO 205,> 100 µM
same,CC50,COLO 205; [6],> 100 µM
same,GI50,SF-268,3.07 µM
same,TGI,SF-268,20.3 µM
same,CC50,SF-268; [6],> 100 µM
same,GI50,[4],> 100 µM
same,TGI,[4],> 100 µM
same,CC50,[4]; [6],> 100 µM
same,GI50,OVCAR-3,7.87 µM
same,TGI,OVCAR-3,> 100 µM
same,CC50,OVCAR-3; [6],> 100 µM
same,GI50,RPMI-8226,> 100 µM
same,TGI,RPMI-8226,> 100 µM
same,CC50,RPMI-8226; [6],> 100 µM
same,GI50,MCF7,> 100 µM
same,TGI,MCF7,> 100 µM
same,CC50,MCF7; [6],> 100 µM
same,GI50,[5],3.75 µM
same,TGI,[5],> 100 µM
same,CC50,[5]; [6],> 100 µM
same,GI50,MDA-MB-231,4.26 µM
same,TGI,MDA-MB-231,23.8 µM
same,CC50,MDA-MB-231; [6],> 100 µM
same,GI50,SW-620,> 100 µM
same,TGI,SW-620,> 100 µM
same,CC50,SW-620; [6],> 100 µM
